Source: ChEMBL document CHEMBL1153988 (J Med Chem, 2009)
Active and inactive are the calls of the source. The rule behind the calls is not given here.

Legend:
Mus musculus [1] = test: Anticonvulsant activity in CF1 albino mouse assessed as protection against scMet-induced seizures at 300 mg/kg, ip after 0.5 hrs; assay type: functional, organism-based; parameters: dose 300 mg/kg
Outline: (§1)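 Adult male CF no. 1 albino mice (18-25 g) dosed intraperitoneally with compound suspended in 0.5% methylcellulose (0.01 mL/g). Convulsant challenge given subcutaneously as a 0.85% pentylenetetrazol solution in 0.9% saline. Read-out is animals protected over animals tested, with neurotoxicity scored in parallel.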

Mus musculus [2] = test: Anticonvulsant activity in CF1 albino mouse assessed as protection against scMet-induced seizures at 300 mg/kg, ip after 4 hrs; assay type: functional, organism-based; parameters: dose 300 mg/kg; outline: as §1
Mus musculus [3] = test: Neurotoxicity in CF1 albino mouse at 30 mg/kg, ip after 0.5 hrs; assay type: toxicity, organism-based; parameters: dose 30 mg/kg, route intraperitoneal; conditions: in vivo
Outline: (§2)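 Male CF no. 1 albino mice (18-25 g) received a single ip dose as a suspension in 0.5% methylcellulose. The read-out was the number of animals showing neurotoxicity (minimal motor impairment) over the number tested.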

Mus musculus [4] = test: Neurotoxicity in CF1 albino mouse at 300 mg/kg, ip after 0.5 hrs; assay type: toxicity, organism-based; parameters: dose 300 mg/kg, route intraperitoneal; conditions: in vivo; outline: as §2
Rattus norvegicus [5] = test: Anticonvulsant activity in albino Sprague-Dawley rat assessed as protection against maximal electroshock-induced seizures at 30 mg/kg, po after 4 hrs; assay type: functional, organism-based; parameters: dose 30 mg/kg
Outline: (§3)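 Adult male Sprague-Dawley albino rats (100-150 g) dosed orally with compound suspended in 0.5% methylcellulose (0.04 mL per 10 g). Maximal electroshock challenge at the stated time. Protection is scored in 25% steps as the fraction of animals protected, with neurotoxicity recorded in parallel.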

Rattus norvegicus [6] = test: Anticonvulsant activity in albino Sprague-Dawley rat assessed as protection against scMet-induced seizures at 30 mg/kg, po after 4 hrs; assay type: functional, organism-based; parameters: dose 30 mg/kg
Outline: (§4)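 Male Sprague-Dawley albino rats (100-150 g) were given the compound orally as a suspension in 0.5% methylcellulose. Seizures were induced by subcutaneous pentylenetetrazol, dissolved in 0.9% saline as a 2.82% solution. The read-out was animals protected over animals tested.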

Mus musculus [7] = test: Neurotoxicity in CF1 albino mouse at 30 mg/kg, ip after 4 hrs; assay type: toxicity, organism-based; parameters: dose 30 mg/kg, route intraperitoneal; conditions: in vivo; outline: as §2
Mus musculus [8] = test: Anticonvulsant activity in CF1 albino mouse assessed as protection against maximal electroshock-induced seizures at 30 mg/kg, ip after 4 hrs; assay type: functional, organism-based; parameters: dose 30 mg/kg
Outline: (§5)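 Adult male CF no. 1 albino mice (18-25 g). Test compound suspended in 0.5% methylcellulose and given intraperitoneally at 0.01 mL/g body weight. Maximal electroshock challenge at the stated time. Read-out is the number of animals protected over the number tested; neurotoxicity is scored in parallel.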

Mus musculus [9] = test: Anticonvulsant activity in CF1 albino mouse assessed as protection against scMet-induced seizures at 30 mg/kg, ip after 4 hrs; assay type: functional, organism-based; parameters: dose 30 mg/kg; outline: as §1
Rattus norvegicus [10] = test: Anticonvulsant activity in albino Sprague-Dawley rat assessed as protection against maximal electroshock-induced seizures at 30 mg/kg, po after 1 hr; assay type: functional, organism-based; parameters: dose 30 mg/kg; outline: as §3
Mus musculus [11] = test: Neurotoxicity in CF1 albino mouse at 100 mg/kg, ip after 4 hrs; assay type: toxicity, organism-based; parameters: dose 100 mg/kg, route intraperitoneal; conditions: in vivo; outline: as §2
Mus musculus [12] = test: Anticonvulsant activity in CF1 albino mouse assessed as protection against maximal electroshock-induced seizures at 30 mg/kg, ip after 0.5 hrs; assay type: functional, organism-based; parameters: dose 30 mg/kg; outline: as §5
Mus musculus [13] = test: Anticonvulsant activity in CF1 albino mouse assessed as protection against maximal electroshock-induced seizures at 300 mg/kg, ip after 4 hrs; assay type: functional, organism-based; parameters: dose 300 mg/kg; outline: as §5
Mus musculus [14] = test: Anticonvulsant activity in CF1 albino mouse assessed as protection against maximal electroshock-induced seizures at 100 mg/kg, ip after 4 hrs; assay type: functional, organism-based; parameters: dose 100 mg/kg; outline: as §5
Mus musculus [15] = test: Anticonvulsant activity in CF1 albino mouse assessed as protection against maximal electroshock-induced seizures at 100 mg/kg, ip after 0.5 hrs; assay type: functional, organism-based; parameters: dose 100 mg/kg; outline: as §5
Rattus norvegicus [16] = test: Anticonvulsant activity in albino Sprague-Dawley rat assessed as protection against maximal electroshock-induced seizures at 30 mg/kg, po after 30 mins; assay type: functional, organism-based; parameters: dose 30 mg/kg; outline: as §3
Rattus norvegicus [17] = test: Anticonvulsant activity in albino Sprague-Dawley rat assessed as protection against scMet-induced seizures at 30 mg/kg, po after 1 hr; assay type: functional
Outline: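 Oral dosing of male Sprague-Dawley rats (100-150 g) with compound in 0.5% methylcellulose. Convulsant challenge given subcutaneously as a 2.82% pentylenetetrazol solution in 0.9% saline. Groups of about 8 rats per dose. For quantitation, doses spanning 0% to 100% protection were fitted by probit analysis to give ED50 with 95% confidence interval.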

Mus musculus [18] = test: Anticonvulsant activity in CF1 albino mouse assessed as protection against maximal electroshock-induced seizures at 300 mg/kg, ip after 0.5 hrs; assay type: functional, organism-based; parameters: dose 300 mg/kg; outline: as §5
Rattus norvegicus [19] = test: Anticonvulsant activity in albino Sprague-Dawley rat assessed as protection against scMet-induced seizures at 30 mg/kg, po after 30 mins; assay type: functional; outline: as §4
Rattus norvegicus [20] = test: Anticonvulsant activity in albino Sprague-Dawley rat assessed as protection against scMet-induced seizures at 30 mg/kg, po after 2 hrs; assay type: functional; outline: as §4
Mus musculus [21] = test: Anticonvulsant activity in CF1 albino mouse assessed as protection against scMet-induced seizures at 100 mg/kg, ip after 0.5 hrs; assay type: functional, organism-based; parameters: dose 100 mg/kg; outline: as §1
Mus musculus [22] = test: Neurotoxicity in CF1 albino mouse at 100 mg/kg, ip after 0.5 hrs; assay type: toxicity, organism-based; parameters: dose 100 mg/kg, route intraperitoneal; conditions: in vivo; outline: as §2
Mus musculus [23] = test: Anticonvulsant activity in CF1 albino mouse assessed as protection against scMet-induced seizures at 30 mg/kg, ip after 0.5 hrs; assay type: functional, organism-based; parameters: dose 30 mg/kg; outline: as §1
Rattus norvegicus [24] = test: Anticonvulsant activity in albino Sprague-Dawley rat assessed as protection against maximal electroshock-induced seizures at 30 mg/kg, po after 2 hrs; assay type: functional, organism-based; parameters: dose 30 mg/kg; outline: as §3
Mus musculus [25] = test: Neurotoxicity in CF1 albino mouse at 300 mg/kg, ip after 4 hrs; assay type: toxicity, organism-based; parameters: dose 300 mg/kg, route intraperitoneal; conditions: in vivo; outline: as §2
Rattus norvegicus [26] = test: Anticonvulsant activity in albino Sprague-Dawley rat assessed as protection against scMet-induced seizures at 30 mg/kg, po after 15 mins; assay type: functional; outline: as §4
Rattus norvegicus [27] = test: Anticonvulsant activity in albino Sprague-Dawley rat assessed as protection against maximal electroshock-induced seizures at 30 mg/kg, po after 15 mins; assay type: functional, organism-based; parameters: dose 30 mg/kg; outline: as §3

## CC1(C)C(C)(C)C1(F)C(=O)NC(N)=O
Mus musculus [1]
  Activity: Non-toxic
Mus musculus [2]
  Activity: Non-toxic
Mus musculus [3]
  Activity: Non-toxic
Mus musculus [4]
  Activity: Non-toxic
Rattus norvegicus [5]
  Activity: inactive
Rattus norvegicus [6]
  Activity: inactive
Mus musculus [7]
  Activity: Non-toxic
Mus musculus [8]
  Activity: Non-toxic
Mus musculus [9]
  Activity: Non-toxic
Rattus norvegicus [10]
  Activity: inactive
Mus musculus [11]
  Activity: Non-toxic
Mus musculus [12]
  Activity: Non-toxic
Mus musculus [13]
  Activity: Non-toxic
Mus musculus [14]
  Activity: Non-toxic
Mus musculus [15]
  Activity: Non-toxic
Rattus norvegicus [16]
  Activity: inactive
Rattus norvegicus [17]
  Activity: 25%
Mus musculus [18]
  Activity: Non-toxic
Rattus norvegicus [19]
  Activity: 25%
Rattus norvegicus [20]
  Activity: 50%
Mus musculus [21]
  Activity: Non-toxic
Mus musculus [22]
  Activity: Non-toxic
Mus musculus [23]
  Activity: Non-toxic
Rattus norvegicus [24]
  Activity: inactive
Mus musculus [25]
  Activity: Non-toxic
Rattus norvegicus [26]
  Activity: 25%
Rattus norvegicus [27]
  Activity: inactive
